Measurements pooled from the literature.
Protocols differ between the studies behind these lines.
Target: STE20/SPS1-related proline-alanine-rich protein kinase (STK39, Homo sapiens, UniProt Q9UEW8)

Structure (SMILES) | effect on | mode | method | concentration | measurement | result
CC(C)(O)[C@H]1CC[C@H](Nc2ccc3ncc(-c4cccc(C(F)(F)F)c4)n3n2)CC1 | enzyme activity | inhibitor | – | 1 µM | remaining activity | 112%
Cc1cc(-n2nc(Cc3cc(F)cc(C(F)(F)F)c3)nc2C)ccc1C(N)=O | cell-free assay | – | competition with immobilised ligand | 1 µM | remaining binding | 100%
COc1ccc(COc2ccc(Cc3cnc(N)nc3N)cc2OC)cc1 | cell-free assay | – | – | 0.5 µM | remaining signal | 87.6%
Cc1sc(C(=O)NC2COC2)cc1-n1cc(NC(=O)Nc2c(F)cccc2Cl)cn1 | enzyme activity | inhibitor | – | 10 µM | remaining activity | 64.5%
O=C(Nc1ccc(Oc2ccc(F)cc2)cc1)N1CCc2ncccc2[C@H]1c1ccc(F)cc1 | cell-free assay | – | competition with immobilised ligand | 1 µM | remaining binding | 82%
N#CCCc1ccc2c(c1)-c1[nH]c3ccc([N+](=O)[O-])cc3c1CC(=O)N2 | cell-free assay | – | – | 0.5 µM | remaining signal | 96.4%
Cn1cnc(Br)c1C1=CN(c2ncnc3[nH]cnc23)CCS1 | enzyme activity | inhibitor | radiometric | 2 µM | inhibition | 86.6%
O=C1NC(=O)c2cc(Nc3ccc(F)cc3)c(Nc3ccc(F)cc3)cc21 | cell-free assay | – | – | 0.5 µM | remaining signal | 89.2%
Cc1c(NC(=O)c2cc(C(N)=O)nc3cc(F)ccc23)c(C(F)(F)F)nn1Cc1ccc(C(C)(C)C)cc1 | cell-free assay | – | competition with immobilised ligand | 1 µM | remaining binding | 100%
Nc1ncnc2occ(-c3ccc(NC(=O)Nc4cc(C(F)(F)F)ccc4F)cc3)c12 | cell-free assay | inhibitor | – | 20 µM | remaining signal | 19%
CS(=O)(=O)N1CCCC(NC(=O)[C@H](CCC2CCCCC2)NC(=O)c2ccc(CNc3ncnc4c3nnn4-c3ccccc3)cc2)C1 (stereo partly drawn) | cell-free assay | – | competition with immobilised ligand | 0.1 µM | remaining binding | 100%
CC(C)(C)c1nc(-c2cccc(NS(=O)(=O)c3c(F)cccc3F)c2F)c(-c2ccnc(N)n2)s1 | enzyme activity | inhibitor | radiometric | 1 µM | remaining activity | 81%
